Experimental data from ChEMBL document CHEMBL4602630, “Synthesis and cytotoxicity evaluation of glycosidic derivatives of lawsone against breast cancer cell lines” (Bioorg Med Chem Lett, 2020).

Legend:
MCF7 = test: Cytotoxicity against ER-positive human MCF7 cells assessed as redution in cell viability incubated for 72 hrs by SRB assay; assay type: functional, cell-based; settings: MCF7, 72 h
In short: (§1)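 Breast tumour lines from ATCC, each in its own medium with 10% FBS: SKBR-3 (HER2+) in McCoy's 5A; MCF-7 (ER+) in MEM plus 0.01 mg/mL human recombinant insulin; MDA-MB-231 (triple-negative) in DMEM. Cells were kept at 37°C, 5% CO2, humidified. Compounds were tested on 1x10^4 cells/well by sulforhodamine B assay. IC50 came from a nonlinear fit of log concentration vs normalized response (variable slope).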

MDA-MB-231 = test: Cytotoxicity against triple-negative human MDA-MB-231 cells assessed as redution in cell viability incubated for 72 hrs by SRB assay; assay type: functional, cell-based; settings: MDA-MB-231, 72 h; in short: as §1
SK-BR-3 = test: Cytotoxicity against HER2-positive human SKBR3 cells assessed as redution in cell viability incubated for 72 hrs by SRB assay; assay type: functional, cell-based; settings: SK-BR-3, 72 h
[1] = Cytotoxicity against human HGF cells assessed as redution in cell viability incubated for 72 hrs by SRB assay; assay type: cell-based
In short: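 Non-tumour human HGF cells were obtained under UFSC ethics approval 021/2009 and kept at 37°C, 5% CO2, humidified, with 10% FBS. Compounds were tested on 1x10^4 cells/well by sulforhodamine B assay. IC50 came from a nonlinear variable-slope fit of log concentration vs normalized response.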

[2] = Selectivity index, ratio of IC50 for human HGF cells to IC50 for SKBR3 cells; assay type: toxicity; settings: HGF cells versus SKBR3 cells, read-out: Ratio IC50
[3] = Selectivity index, ratio of IC50 for human HGF cells to IC50 for MDA-MB-231 cells; assay type: toxicity; settings: HGF cells versus MDA-MB-231 cells, read-out: Ratio IC50
[4] = Selectivity index, ratio of IC50 for human HGF cells to IC50 for MCF7 cells; assay type: toxicity; settings: HGF cells versus MCF7 cells, read-out: Ratio IC50

| SMILES | IC50 (MCF7) [µM] | IC50 (MDA-MB-231) [µM] | IC50 (SK-BR-3) [µM] | IC50 [1] [µM] | selectivity ratio [2] | selectivity ratio [3] | selectivity ratio [4] |
| --- | --- | --- | --- | --- | --- | --- | --- |
| CC(=O)OC[C@H]1O[C@@H](n2cc(COC3=CC(=O)c4ccccc4C3=O)nn2)[C@H](OC(C)=O)[C@@H](OC(C)=O)[C@@H]1OC(C)=O | 3.33 | 14 | 0.78 | 17.7 | 22 |  |  |
| CC(=O)OC[C@H]1O[C@@H](OC2=CC(=O)c3ccccc3C2=O)[C@H](OC(C)=O)[C@@H](OC(C)=O)[C@H]1OC(C)=O | 13.6 | 13.3 | 8.86 | 34.6 |  |  |  |
| CC(=O)OC[C@H]1O[C@H](OC2=CC(=O)c3ccccc3C2=O)[C@H](OC(C)=O)[C@@H](OC(C)=O)[C@@H]1OC(C)=O | 3.52 | 8.29 | 2.11 | 20.2 |  |  |  |
| CC(=O)N[C@H]1[C@@H](OC2=CC(=O)c3ccccc3C2=O)O[C@H](COC(C)=O)[C@@H](OC(C)=O)[C@@H]1OC(C)=O | 6.59 | 19.8 | 3.41 | 40.2 |  |  |  |
| CC(=O)OC[C@H]1O[C@H](OC2=CC(=O)c3ccccc3C2=O)[C@H](OC(C)=O)[C@@H](OC(C)=O)[C@H]1OC(C)=O | 4.58 | 9.18 | 2.51 | 35.7 |  | 4 | 8 |
| O=C1C=C(OCc2cn([C@@H]3O[C@H](CO)[C@H](O)[C@H](O)[C@H]3O)nn2)C(=O)c2ccccc21 | > 50 | > 50 | > 50 | > 50 |  |  |  |
| CC(=O)OC[C@H]1O[C@@H](n2cc(COC3=CC(=O)c4ccccc4C3=O)nn2)[C@H](OC(C)=O)[C@@H](OC(C)=O)[C@H]1OC(C)=O | 4.22 | 16.7 | 1.27 | 27.6 | 22 |  |  |
| CC(=O)N[C@@H]1[C@@H](O)[C@H](O)[C@@H](CO)O[C@H]1n1cc(COC2=CC(=O)c3ccccc3C2=O)nn1 | > 50 | > 50 | > 50 | > 50 |  |  |  |
| CC(=O)O[C@H]1[C@H](OC(C)=O)[C@H](OC2=CC(=O)c3ccccc3C2=O)O[C@@H](C)[C@H]1OC(C)=O | 11 | 18.2 | 9.52 | 19.8 |  |  |  |
| CC(=O)O[C@@H]1[C@H](OC(C)=O)[C@H](C)O[C@H](n2cc(COC3=CC(=O)c4ccccc4C3=O)nn2)[C@H]1OC(C)=O | 9.74 | 23.4 | 3.32 | 38.1 |  |  |  |
| CC(=O)N[C@H]1[C@H](OC2=CC(=O)c3ccccc3C2=O)O[C@H](COC(C)=O)[C@@H](OC(C)=O)[C@@H]1OC(C)=O | 16.3 | 27.6 | 8.3 | > 50 |  |  |  |
| O=C1C=C(OCc2cn([C@@H]3O[C@H](CO)[C@@H](O)[C@H](O)[C@H]3O)nn2)C(=O)c2ccccc21 | 38.9 | > 50 | 34.7 | > 50 |  |  |  |
| CC(=O)O[C@H]1[C@H](OC(C)=O)[C@@H](OC2=CC(=O)c3ccccc3C2=O)O[C@@H](C)[C@H]1OC(C)=O | 5.02 | 8.65 | 2.41 | > 50 |  |  |  |
| C[C@@H]1O[C@H](n2cc(COC3=CC(=O)c4ccccc4C3=O)nn2)[C@@H](O)[C@H](O)[C@@H]1O | > 50 | > 50 | > 50 | > 50 |  |  |  |
| CC(=O)OC[C@H]1O[C@@H](OC2=CC(=O)c3ccccc3C2=O)[C@H](OC(C)=O)[C@@H](OC(C)=O)[C@@H]1OC(C)=O | 4.76 | 12.6 | 2.96 | 19.1 |  |  |  |
| CC(=O)N[C@@H]1[C@@H](OC(C)=O)[C@H](OC(C)=O)[C@@H](COC(C)=O)O[C@H]1n1cc(COC2=CC(=O)c3ccccc3C2=O)nn1 | 28.9 | > 50 | 17 | > 50 |  |  |  |
| COc1cccc2c1C(=O)c1c(O)c3c(c(O)c1C2=O)C[C@@](O)(C(=O)CO)C[C@@H]3O[C@H]1C[C@H](N)[C@H](O)[C@H](C)O1 [DOXORUBICIN] | 0.38 |  |  | > 50 |  |  |  |
| O=C1C=C(O)C(=O)c2ccccc21 [LAWSONE] | > 50 | > 50 | > 50 | > 50 |  |  |  |
